Runt-SMMHC FRET = Runt domain-CBFb-SMMHC interaction inhibition | Q01196+Q13951 | Cerulean-Runt/Venus-CBFb-SMMHC FRET ratio 530/480, 1 h | inhibition, % at 20 µM | 220,000 compounds, 0.74% hits;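 active = mean inhibition across duplicate retests at 20 µM reaching about 50%, limit read from the data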;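 also: 0% = DMSO wells and 100% = wells with excess untagged CBFb-SMMHC; inhibitors lower the FRET ratio by blocking Runt binding to CBFb-SMMHC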
Target sequence (Q01196 whole entry, looked up, the tested form may be a part): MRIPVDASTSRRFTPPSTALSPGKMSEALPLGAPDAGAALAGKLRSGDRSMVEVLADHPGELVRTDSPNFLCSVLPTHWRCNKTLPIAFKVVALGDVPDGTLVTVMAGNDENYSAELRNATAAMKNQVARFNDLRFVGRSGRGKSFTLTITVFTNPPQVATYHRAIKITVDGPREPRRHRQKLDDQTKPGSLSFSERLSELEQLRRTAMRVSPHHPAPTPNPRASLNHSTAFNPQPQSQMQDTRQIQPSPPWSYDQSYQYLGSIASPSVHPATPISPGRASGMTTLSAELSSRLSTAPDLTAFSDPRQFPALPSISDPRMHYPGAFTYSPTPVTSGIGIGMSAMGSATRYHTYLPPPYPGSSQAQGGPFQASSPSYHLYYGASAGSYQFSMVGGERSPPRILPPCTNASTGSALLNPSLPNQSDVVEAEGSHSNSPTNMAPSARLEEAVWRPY
Target sequence (Q13951 whole entry, looked up, the tested form may be a part): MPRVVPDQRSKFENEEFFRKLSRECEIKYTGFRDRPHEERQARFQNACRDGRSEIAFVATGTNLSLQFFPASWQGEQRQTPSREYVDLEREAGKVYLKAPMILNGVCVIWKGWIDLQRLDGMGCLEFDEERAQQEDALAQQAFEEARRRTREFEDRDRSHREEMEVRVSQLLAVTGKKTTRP
PHOSPHO1 inh = inhibitors of human PHOSPHO1 phosphatase; Q8TCT1; recombinant PHOSPHO1, absorbance phosphatase assay; inhibition, % at 13.3 µM; 290,000 compounds, 1.1% hits; AID 1565; in the data active = inhibition above about 60%
Runt-CBFb FRET = inhibitors of human RUNX1 Runt domain binding to CBFb; Q01196+Q13951; Cerulean-Runt/Venus-CBFb FRET ratio 530/480, 1 h; inhibition, % at 20 µM; 220,000 compounds, 0.46% hits;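 active = inhibition over about 50% at 20 µM in the single-dose screen, limit read from the data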;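 also: 0% = DMSO wells and 100% = excess unlabeled CBFb competitor control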
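Doses: 20 µM compound in 1% DMSO | Material: Cerulean-labeled Runt domain protein | Amount: Each fluorescent fusion protein 100 nM | Schedule: Two 1 h room-temperature incubations shielded from light | Measured by: FRET fluorescence | Evaluation: Loss of energy transfer signal | Controls: Unlabeled CBFb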
Efa HMGR inh = inhibitors of class II HMG-CoA reductase from Enterococcus faecalis; 190,000 compounds, 0.41% hits; purified E. faecalis HMGR, NADPH absorbance 340 nm kinetic; inhibition, % at 10 µM;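 active = inhibition above a set limit, the median over all tested compounds plus 3 SD, cut at about 9.5% in these data; inconclusive = no clear call, values can overlap the other calls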;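 also: enzyme runs in reverse so mevalonate oxidation gives rising NADPH absorbance; 0% = complete reaction with DMSO and 100% = background rate lacking mevalonate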
RanGTP-Imp inh = disruptors of Ran-importin-beta complex formation – biochemical, FRET, CFP-Ran, YFP-importin-beta, homogeneous, primary screen; AID 2216; 300,000 compounds, 1.1% hits; inhibition, % (no concentration beside the values); cell-free CFP-Ran/YFP-importin-beta FRET ratio;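 active = more than half of the replicate wells show a fall in the fluorescence ratio signal beyond about 16%, limit read from the data, passing the limit was not always enough; inconclusive = exactly half of the replicate wells pass the set limit; inactive = fewer than half of replicates pass the limit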;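 also: 0% = DMSO wells and 100% = Ran loaded with GDP instead of GTP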
Wee1 degr inh = inhibitors of human Wee1 degradation; 220,000 compounds, 1.2% hits; AID 1321; P30291; HeLa Luc-Wee1K328M stability, luciferase luminescence; 100% = proteasome inhibitor MG132 effect; reporter increase, % at 5 µM;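 active = activation above the mean of all tested compounds plus 3 SD, set per screening run, cut at about 8.8% in these data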;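 also: cells exposed to compound for 20 h before luminescence read; 0% = DMSO alone and 100% = MG132 at 30 µM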
Active calls of the source: *; ? = inconclusive; . = no result shown. Most compounds without a hit are left out; they make up all but 3.4% or so of the library.

SMILES | Runt-SMMHC FRET | PHOSPHO1 inh | Runt-CBFb FRET | Efa HMGR inh | RanGTP-Imp inh | Wee1 degr inh
CCN1C(=O)CC(C(=O)OC)=C1C | -2.0 | -25.8 | 1.1 | -4.0 | -2.8 | 0.6
CCc1ccc(NC(=O)CCc2nc3ccccc3[nH]2)cc1 | -1.9 | 0.2 | -1.4 | -4.3 | 1.8 | 9.5*
Cc1ccccc1-c1cn(-c2ccccc2)c(=S)[nH]1 | . | 46.7 | . | . | 5.0 | .
S=c1[nH]nc(CSc2nc3ccccc3s2)n1Cc1ccccc1 | 4.2 | 97.5* | 2.3 | 0.1 | -0.6 | -1.9
Cc1ccc(NC(=O)c2sc3ncn(CC(=O)N4CCN(c5ccccn5)CC4)c(=O)c3c2C)cc1Cl | . | 63.6* | . | . | -3.3 | .
Cc1sc2ncn(CC(=O)NCCCC(=O)N3CCN(c4ccccc4)CC3)c(=O)c2c1C | 42.1 | 9.9 | 54.8* | 0.1 | -2.2 | -0.9
CCC(C(=O)NC1CC1)n1nc(C)c2c(C)n(-c3ccc(C)cc3)nc2c1=O (stereo unspecified) | . | 27.3 | . | . | 1.4 | .
COc1cc(CCNC(=O)c2ccccc2NC(=O)C2=C(C)OCCS2)cc(OC)c1OC | . | 63.6* | . | . | -1.5 | .
CC(=O)Nc1ccc(Cc2nc3ccccc3[nH]2)cc1 | 2.6 | 20.3 | -0.5 | 16.1* | 4.1 | -0.2
CCOC(=O)CC(NC(=O)c1cccc2c1C(=O)N(Cc1cccnc1)C2)c1ccc(OCC)c(OC)c1 (stereo unspecified) | -3.6 | -3.9 | -7.7 | -7.0 | 2.4 | 1.0
Cc1ccc(S(=O)(=O)c2cc(C#N)c(=O)[nH]c2N)cc1 | 106.8* | -1.2 | 19.3 | 0.8 | -2.0 | 1.3
COC(=O)c1ccccc1N=C(SC)N(C)C | 0.4 | 93.7* | 0.7 | -7.7 | 7.0 | -1.7
O=C(Nc1ccc(Nc2ccccc2)cc1)c1cccc(F)c1 | . | -1.3 | . | . | 5.2 | .
CC(NC(=O)C(NS(=O)(=O)c1cccc2nsnc12)C(C)C)c1ccccc1 (stereo unspecified) | . | 15.1 | . | . | 2.1 | .
O=C(Nc1cc2c(oc1=O)CCCC2=O)c1cccc(Cl)c1 | 1.3 | 64.6* | -0.6 | -0.7 | -2.8 | 0.0
O=C(NCc1ccccc1F)C(=O)NCC1OCCCN1S(=O)(=O)c1cccs1 (stereo unspecified) | . | 75.4* | . | . | 2.2 | .
CC(=O)OCC1=C(C(=O)O)N2C(=O)C(NC(=O)c3ccc(F)cc3)C2SC1 (stereo unspecified) | 2.0 | 7.3 | 2.4 | 11.3* | -0.3 | -1.6
CN(C)c1ccc(C(=S)N2CCOCC2)cc1Br | -2.4 | 100.9* | -0.1 | 2.2 | ? | -0.1
O=C(CCCc1nc(-c2ccc(Cl)cc2)no1)NC1CCCC1 | . | 4.5 | . | . | 5.6 | .
Cc1ccc(S(=O)(=O)N2CCOCC2)cc1NC(=O)COC(=O)c1cc(=O)[nH]c2ccccc12 | 2.7 | 8.8 | 1.5 | 1.1 | 26.3* | 4.7
COc1ccc2nc(SCC(=O)N3CCCCC3)c(C#N)cc2c1 | -1.7 | 32.4 | 0.5 | -4.9 | 2.9 | 1.9
CSc1ccc(CN2CCCN(C)CC2)cc1 | . | -16.1 | . | . | -0.6 | .
O=C(O)CCCCCN1C(=O)/C(=C\c2ccc(-c3ccc(Cl)cc3)o2)SC1=S | -90.4 | -1.5 | 28.8 | . | -0.3 | 1.5
S=C(NCc1ccc(Cl)cc1)Nc1ccncc1 | . | 23.3 | . | . | 0.5 | .
c1csc(Cc2nn3c(-c4ccncc4)nnc3s2)c1 | 2.4 | 72.2* | -0.4 | -8.2 | -5.1 | -1.8
SMILES | Runt-SMMHC FRET | PHOSPHO1 inh | Runt-CBFb FRET | Efa HMGR inh | RanGTP-Imp inh | Wee1 degr inh
CC(=O)SC(C[N+](=O)[O-])c1cn(C(C)=O)c2ccccc12 (stereo unspecified) | 12.3 | 62.6* | 25.4 | 1.4 | -0.9 | 2.1
CCn1nc(NC(=O)c2cccnc2)c2cc3ccccc3nc21 | 8.5 | 13.0 | 5.4 | -6.5 | 18.7* | 1.7
COc1ccccc1N1CSC2=C(C#N)C(c3ccc(SC)cc3)CC(=O)N2C1 (stereo unspecified) | 40.5 | 91.5* | 19.3 | -6.3 | 13.0 | -2.1
C=CCn1c(COc2ccc(F)cc2)nnc1SCC(=O)NC(=O)NCc1ccco1 | -0.3 | 93.4* | -0.2 | -0.3 | -1.4 | 1.5
O=C(N/C(=C\c1ccc(Cl)cc1)C(=O)N1CCOCC1)c1ccc([N+](=O)[O-])cc1 | 0.2 | 80.3* | -2.6 | 4.6 | 4.6 | 4.2
COc1ccc(C(=O)Nc2ccc(/C(C)=N/NC(=O)c3ccncc3)cc2)cc1 | . | 28.0 | . | . | -0.2 | .
CCOCCCNC(=O)CNC(=S)N(Cc1ccccc1F)C1CCCCC1 | -9.4 | 1.7 | -4.3 | 0.2 | 2.0 | -0.1
O=C1c2ccccc2C(=O)C1c1ccc2ccccc2n1 | -27.6 | 10.9 | -15.4 | 14.8* | -5.1 | -0.3
CN(C(=O)c1ccc(NC(=O)C2CC=CCC2C(=O)O)cc1)c1ccccc1 (stereo unspecified) | -2.2 | 0.9 | 1.5 | -0.7 | 24.9* | 1.0
Nc1c(C(=O)Nc2ccccc2)sc2nc3c(c(-c4ccco4)c12)CCC3 | -1.4 | 86.6* | 11.6 | 0.5 | -6.0 | -2.0
NNC(=O)CN(CCc1ccccc1)S(=O)(=O)c1ccc(Cl)cc1 | 2.9 | 43.9 | 0.9 | -5.0 | -1.3 | -0.8
CCn1c(-c2nn(C)c(C)c2Cl)n[nH]c1=S | 26.1 | 5.7 | 3.1 | 10.8* | -5.0 | 1.7
Fc1cccc(NC(=S)NNc2c3ccccc3nc3ccccc23)c1 | 87.0* | 20.5 | 88.0* | 0.7 | -0.7 | -2.9
Cc1ccc(C(=O)OCC(=O)Nc2cc(C(C)(C)C)nn2-c2ccccc2)c(O)c1 | . | . | . | . | 6.0 | .
O=C(Nc1ccc(Cl)cc1)[C@@H]1[C@@H]2C(=O)N(c3ccc4ccccc4c3)C(=O)[C@@H]2[C@H]2C=CC=NN21 | -4.2 | 75.7* | 2.6 | -6.9 | 5.6 | -0.4
CC(=O)c1cccc(NC(=O)COC(=O)C2=COCCO2)c1 | 0.8 | 68.1* | -0.5 | -0.9 | . | 0.3
Cn1c(CN2CCN(C(=O)c3ccco3)CC2)nc2cc([N+](=O)[O-])ccc21 | . | 66.3* | . | . | . | .
Cc1cc(NC(=O)C(C)Oc2ccc(Cl)cc2Cl)no1 (stereo unspecified) | . | 30.7 | . | . | 37.9* | .
Cc1cc(C)n(/C(=C\N(C)C)C(=O)c2ccc(Cl)cc2)n1 | 0.4 | 16.3 | 1.3 | -2.8 | -0.7 | -2.0
Cn1c(Cn2c3ccccc3c3ccccc32)n[nH]c1=S | 14.5 | 21.0 | 11.4 | . | 5.3 | 9.4*
COC(=O)c1sccc1NC(=O)c1ccc(C)cc1 | . | . | . | . | 3.6 | .
Cc1ccc(S(=O)(=O)NNc2nc3ccccc3nc2C(F)(F)F)cc1 | 30.1 | 92.3* | 22.8 | -4.0 | -1.9 | -0.8
O=C1CCN(N=Nc2cccc(Cl)c2)N1 | -1.6 | 71.9* | 4.5 | -10.7 | 5.8 | -1.3
c1ccn2cc(-c3ccc4c(c3)OCO4)cc2c1 | 91.9* | 4.1 | 59.0* | 7.2 | -1.7 | 1.4
Cc1nnc(SCC(=O)NC(C)(C)C)n1NCc1cccc(Br)c1 | . | 34.0 | . | . | 0.0 | .
O=C(Nc1nc2ccsc2c(=O)s1)c1ccco1 | 15.9 | -11.0 | 8.0 | . | 3.6 | 1.8
COc1cc(C2C(C#N)=C(N)OC3=C2C(=O)CC(C)(C)C3)cc([N+](=O)[O-])c1O (stereo unspecified) | 2.0 | 1.0 | 4.6 | . | 6.9 | 9.7*
O=C(Cc1cn2ccsc2n1)NCc1ccccc1 | 2.0 | 23.8 | -1.6 | 0.9 | -0.2 | -1.6
